Laboratory results as given in ChEMBL document CHEMBL3120123, “Molecular dynamics simulations and structure-based rational design lead to allosteric HCV NS5B polymerase thumb pocket 2 inhibitor with picomolar cellular replicon potency” (J Med Chem, 2014).
In brackets after ≈: the same amount, converted by molar mass.

Experiments:
[1] = Permeability across apical to basolateral side in human Caco2 cells; assay type: ADME, cell-based; settings: Caco-2, read-out: permeability
How it was run: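 Caco-2 monolayer permeability run with apical compartment at pH 6.0 and basolateral compartment at pH 7.4; reported in 10^-6 cm/s.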

[2] = system: Hepatitis C virus; assay: Antiviral activity against HCV genotype 1b infected in human HuH7 cells assessed as inhibition of viral RNA replication after 72 hrs by luciferase reporter gene assay; assay type: functional, organism-based, Hepacivirus hominis; settings: Huh-7, 72 h
How it was run: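 HCV genotype 1b subgenomic luciferase reporter replicon cells. EC50 taken from inhibition of replicon RNA replication, luciferase read-out, n ≥ 2; method as described in earlier work.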

[3] = system: Hepatitis C virus; assay: Antiviral activity against HCV genotype 1a infected in human HuH7-J cells assessed as inhibition of viral RNA replication after 72 hrs by poliovirus internal ribosomal entry site incorporating luciferase reporter gene assay; assay type: functional, organism-based, Hepacivirus hominis; settings: subtype 1a, Huh-7, 72 h
How it was run: (§1)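 Subgenomic HCV replicons (gt1a or gt1b) carrying a luciferase reporter, with the poliovirus IRES placed upstream of luciferase. EC50 is derived from inhibition of HCV RNA replication read by luciferase signal.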

[4] = system: Hepatitis C virus; assay: Antiviral activity against HCV genotype 1b expressing HCV genotype 3a NS5B infected in human HuH7-J cells assessed as inhibition of viral RNA replication after 72 hrs by poliovirus internal ribosomal entry site incorporating luciferase reporter gene assay; assay type: functional, organism-based, Hepacivirus hominis; settings: Huh-7, 72 h
How it was run: (§2)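 Surrogate assay using chimeric gt1b subgenomic replicons that carry the NS5B polymerase gene from gt2b, 3a, 4a or 5a. Luciferase reporter sits downstream of the poliovirus IRES. EC50 is derived from inhibition of replication read by luciferase.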

[5] = system: Hepatitis C virus; assay: Antiviral activity against HCV genotype 1b expressing HCV genotype 6a NS5B infected in human HuH7-J cells assessed as inhibition of viral RNA replication after 72 hrs by real-time PCR analysis; assay type: functional, organism-based, Hepacivirus hominis; settings: Huh-7, 72 h
How it was run: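 Surrogate assay using a chimeric gt1b subgenomic replicon carrying the gt6a NS5B polymerase gene. Replicon RNA is quantified by RT-PCR, and EC50 is derived from inhibition of HCV RNA replication.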

[6] = Solubility of the compound in form of lyophilized, amorphous solid at pH 6.8 after 24 hrs by shake flask method; assay type: physicochemical; settings: buffer
How it was run: (§3)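 Lyophilized amorphous solids tested by 24 h shaking flask method; solubility given in µg/ml at pH 2 and at pH 6.8.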

[7] = Solubility of the compound in form of lyophilized, amorphous solid at pH 2 after 24 hrs by shake flask method; assay type: physicochemical; settings: buffer; how it was run: as §3
[8] = Lipophilicity, log D of the compound at pH 7.4; assay type: physicochemical; settings: buffer
[9] = system: Hepatitis C virus; assay: Antiviral activity against HCV genotype 1b expressing HCV genotype 5a NS5B infected in human HuH7-J cells assessed as inhibition of viral RNA replication after 72 hrs by poliovirus internal ribosomal entry site incorporating luciferase reporter gene assay; assay type: functional, organism-based, Hepacivirus hominis; settings: Huh-7, 72 h; how it was run: as §2
[10] = system: Hepatitis C virus; assay: Antiviral activity against HCV genotype 1b expressing HCV genotype 2b NS5B infected in human HuH7-J cells assessed as inhibition of viral RNA replication after 72 hrs by poliovirus internal ribosomal entry site incorporating luciferase reporter gene assay; assay type: functional, organism-based, Hepacivirus hominis; settings: Huh-7, 72 h; how it was run: as §2
[11] = system: Hepatitis C virus; assay: Antiviral activity against HCV genotype 1b infected in human HuH7-J cells assessed as inhibition of viral RNA replication after 72 hrs by poliovirus internal ribosomal entry site incorporating luciferase reporter gene assay; assay type: functional, organism-based, Hepacivirus hominis; settings: Huh-7, 72 h; how it was run: as §1
[12] = system: Hepatitis C virus; assay: Antiviral activity against HCV genotype 1b expressing HCV genotype 4a NS5B infected in human HuH7-J cells assessed as inhibition of viral RNA replication after 72 hrs by poliovirus internal ribosomal entry site incorporating luciferase reporter gene assay; assay type: functional, organism-based, Hepacivirus hominis; settings: Huh-7, 72 h; how it was run: as §2

SMILES	Papp A→B [1] [×10⁻⁶ cm/s]	EC50 [2] [nM]	solubility thermodynamic at 24 h [6] [µg/mL]	solubility thermodynamic at 24 h [7] [µg/mL]	logD [8]	other results
O=c1ncn(Cc2c(F)cc(F)cc2F)c2ccc(Oc3ccccc3C(F)(F)F)cc12	9.2					
NC(=O)c1cccc(Oc2ccc3c(c2)c(=O)ncn3Cc2c(F)cc(F)cc2F)c1C(F)(F)F	1.9	180				
O=C(Nc1ccccc1)c1cccc(Oc2ccc3c(c2)c(=O)ncn3Cc2c(F)cc(F)cc2F)c1C(F)(F)F	0.84	2.5				
O=C(Nc1cccnc1)c1cccc(Oc2ccc3c(c2)c(=O)ncn3Cc2c(F)cc(F)cc2F)c1C(F)(F)F	0.26	5.7				
O=C(Nc1ccccn1)c1cccc(Oc2ccc3c(c2)c(=O)ncn3Cc2c(F)cc(F)cc2F)c1C(F)(F)F	1.2	6.8				
O=c1ncn(Cc2c(F)cc(F)cc2F)c2ccc(Oc3cccc(-c4nc5ncccc5o4)c3C(F)(F)F)cc12	3	3.3				
O=c1ncn(Cc2c(F)cc(F)cc2F)c2ccc(Oc3cccc(-c4ccc5[nH]ccc5c4)c3C(F)(F)F)cc12	10.5	0.13	< 0.1	< 0.1	5.1	EC50 [3]: 0.12 nM; EC50 [4]: 80 nM; EC50 [5]: 11 nM; EC50 [9]: 1.3 nM; EC50 [10]: 15 nM; EC50 [11]: 0.11 nM; EC50 [12]: 1.1 nM
O=c1ncn(Cc2c(F)cc(F)cc2F)c2ccc(Oc3cccc(-c4ccc5[nH]cnc5c4)c3C(F)(F)F)cc12	0.4	0.6	< 0.1	< 0.1	4.7	
O=c1ncn(Cc2c(F)cc(F)cc2F)c2ccc(Oc3cccc(-c4ccc5cc[nH]c5c4)c3C(F)(F)F)cc12		10	< 0.1	< 0.1	5	
Nc1ccc(-c2cccc(Oc3ccc4c(c3)c(=O)ncn4Cc3c(F)cc(F)cc3F)c2C(F)(F)F)cn1	4.1	10	< 0.1	0.3 (≈ 0.553 µM)	3.9	
Cc1ccc(-c2cccc(Oc3ccc4c(c3)c(=O)ncn4Cc3c(F)cc(F)cc3F)c2C(F)(F)F)cn1		55	< 0.1	180 (≈ 332 µM)	4.2	
Cc1cc(-c2cccc(Oc3ccc4c(c3)c(=O)ncn4Cc3c(F)cc(F)cc3F)c2C(F)(F)F)cnc1N	1.1	6	< 0.1	74 (≈ 133 µM)	> 4.7	
O=c1ncn(Cc2c(F)cc(F)cc2F)c2ccc(Oc3cccc(-c4ccccc4)c3C(F)(F)F)cc12		450				
O=c1ncn(Cc2c(F)cc(F)cc2F)c2ccc(Oc3cccc(-c4ccccn4)c3C(F)(F)F)cc12		310				
O=c1ncn(Cc2c(F)cc(F)cc2F)c2ccc(Oc3ccc(-c4nc5ncccc5o4)cc3)cc12		490				
O=c1ncn(Cc2c(F)cc(F)cc2F)c2ccc(Oc3ccc(-c4ccc5[nH]ccc5c4)cc3)cc12	3.5	4.6	0.18 (≈ 0.362 µM)	< 0.1	4.4	
